Laboratory results published in article PMC3051377 (British Journal of Pharmacology, 2011).
pEC50, pKd, pKi: −log10 of the molar value.

Experiments:
[1] = system: G-proteins in GDP-less membranes of CHO-M2 cells; assay: Kinetics of [35S]GTPγS binding to GDP-less membranes; set-up: species or system Chinese hamster
In short: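 GDP-less CHO-M2 membranes, 30°C. Association of 1 nM [³⁵S]GTPγS was measured after 20 min pre-incubation with buffer or 100 µM agonist, ±50 µM GDP. For dissociation, membranes were preloaded 90 min with 1 nM [³⁵S]GTPγS ±50 µM GDP, then chased with 1 µM GTPγS alone or with agonist. Filtration on glass-fibre filters, scintillation counting. Three experiments in quadruplicate; exponential association/dissociation fits.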

[2] = molecular target: T1, human M2 muscarinic receptor (Homo sapiens, UniProt P08172); assay: Agonist-stimulated [35S]GTPγS binding to membranes from M2 CHO cells; type: biochemical
T1 sequence (P08172 1-466): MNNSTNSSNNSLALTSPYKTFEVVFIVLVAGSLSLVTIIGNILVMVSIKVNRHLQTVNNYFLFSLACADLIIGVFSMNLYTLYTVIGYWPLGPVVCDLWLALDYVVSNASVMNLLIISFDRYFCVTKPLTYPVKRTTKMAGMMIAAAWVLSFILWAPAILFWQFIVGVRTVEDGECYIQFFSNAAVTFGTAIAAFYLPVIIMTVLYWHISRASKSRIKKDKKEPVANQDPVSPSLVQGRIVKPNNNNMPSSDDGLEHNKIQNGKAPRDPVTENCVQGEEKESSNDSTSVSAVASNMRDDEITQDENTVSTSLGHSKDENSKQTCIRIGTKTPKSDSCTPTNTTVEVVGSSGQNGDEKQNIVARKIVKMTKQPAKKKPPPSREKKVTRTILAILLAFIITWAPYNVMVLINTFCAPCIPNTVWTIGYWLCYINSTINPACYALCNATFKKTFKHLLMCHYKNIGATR

[3] = system: G-proteins in GDP-less membranes of CHO-M2 cells; assay: Kinetics of [3H]GDP binding to GDP-less membranes; set-up: species or system Chinese hamster; details: 100 nM NMS (Figure 4 right)
In short: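 GDP-less CHO-M2 membranes, 30°C. Association of 500 nM [³H]GDP was measured after 20 min pre-incubation with buffer, 10 or 100 µM agonist, or 0.1 µM antagonist. For dissociation, membranes were prelabelled with 500 nM [³H]GDP for 180 min, then chased with 50 µM GDP alone or with ligand. Slow and fast rate constants came from biphasic fits.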

[4] = molecular target: T2, M2 receptor-G-protein complex (Homo sapiens, UniProt P08172); type: binding
T2 sequence (P08172 1-466): T1 sequence (P08172 1-466)

[5] = molecular target: T2, M2 receptor-G-protein complex; type: binding; details: Eqn 8, GDP-less membranes, 1 nM [3H]NMS
Gs/olf G-proteins [6] = molecular target: T3, Gs/olf G-proteins (Homo sapiens, UniProt P08172); assay: biochemical; type: biochemical, Chinese hamster
T3 sequence (P08172 1-466): T1 sequence (P08172 1-466)

Gq/11 G-proteins [7] = molecular target: T4, Gq/11 G-proteins (Homo sapiens, UniProt P08172); assay: [35S]GTPγS binding to Gq/11 G-proteins; type: biochemical, Chinese hamster; details: Gq/11, text
T4 sequence (P08172 1-466): T1 sequence (P08172 1-466)

Gi/o G-proteins [8] = molecular target: T5, Gi/o G-proteins (Homo sapiens, UniProt P08172); assay: biochemical; type: biochemical, Chinese hamster
T5 sequence (P08172 1-466): T1 sequence (P08172 1-466)

Gs/olf G-proteins [9] = molecular target: T3, Gs/olf G-proteins; assay: biochemical; type: binding, Chinese hamster
Gq/11 G-proteins [10] = molecular target: T4, Gq/11 G-proteins; type: binding, Chinese hamster; details: Gq/11, 10 µM [3H]GDP
[11] = molecular target: T1, human M2 muscarinic receptor; assay: Competition of agonists with 1 nM [3H]NMS binding
Gi/o G-proteins [12] = molecular target: T5, Gi/o G-proteins; assay: biochemical; type: binding, Chinese hamster
[13] = 1 nM [35S]GTPγS, GDP-less membranes, no GDP, no ligand
[14] = NMS (100 nM), presence of 50 µM GDP

Q: What does the source list for Nc1nc2c(ncn2[C@@H]2O[C@H](COP(=O)(O)OP(=O)(O)OP(O)(O)=S)[C@@H](O)[C@H]2O)c(=O)[nH]1 [GTPγS, guanosine-5′-γ−thiotriphosphate]?
A: Beq [1, 13]: 5.66 ± 0.22 fmol·µg^−1protein; koff [1, 13]: 9e-05 ± 3.61e-06 s⁻¹

Q: Which results are given for C[N+]1(C)[C@@H]2C[C@@H](OC(=O)[C@H](CO)c3ccccc3)C[C@H]1[C@@H]1O[C@@H]12 [NMS, N-methylscopolamine]?
A: behaviour in [35S]GTPγS binding ([2]; Figures 1 and 8): inverse agonist; Beq of [35S]GTPγS ([1]; GDP-less membranes, 50 µM GDP +100 nM NMS): 1.20 ± 0.11 fmol·µg^−1protein; effect on dissociation kinetics of [35S]GTPγS [1, 14]: did not change; slowing of association of [35S]GTPγS [1, 14]: 25%; effect on GDP dissociation [3]: only slightly slows down; effect on [3H]GDP binding ([4]; 10 µM [3H]GDP, increasing ligand concentration): did not affect; cooperativity between NMS and GDP ([4]; Figures 6 and 7): neutral

Q: Which results are given for O=C1CCCN1CC#CCN1CCCC1 [Oxotremorine]?
A: reduction of agonist affinity by GDP (factor of cooperativity β) [5]: 60 fold; pEC50 (Gs/olf G-proteins [6]): 5.13; EMAX (Gs/olf G-proteins [6]; Gs/olf): 1.53 ± 0.01 fold increase over basal binding; pEC50 [2]: 5.99; maximal increase of [35S]GTPγS binding (Emax) [2]: 2.8 fold increase; EMAX [fold over basal] ([2]; 500 pM [35S]GTPγS, 50 µM GDP): 2.78 ± 0.06 fold over basal; nH ([2]; Hill coefficient, Eqn 2): 0.92 ± 0.03; stimulation of [35S]GTPγS binding (Gq/11 G-proteins [7]): no stimulation; pEC50 (Gi/o G-proteins [8]): 6.03; EMAX (Gi/o G-proteins [8]; Gi/o): 2.72 ± 0.05 fold increase over basal binding; pKd (Gs/olf G-proteins [9]): 7.97; pα (Gs/olf G-proteins [9]; Gs/olf, cooperativity between agonist and [3H]GDP binding): −0.78 ± 0.08; effect on [3H]GDP equilibrium binding (Gq/11 G-proteins [10]): no effect; factor of cooperativity α between binding of [3H]GDP and agonist (pα) ([4]; 10 µM [3H]GDP, GDP-less membranes, n=3): −1.8 ± 0.1; flow[%] ([11]; Control (crude membranes), fraction of receptors in low-affinity state): 66 ± 8%; flow[%] ([11]; GDP-less membranes): 13 ± 4 %; change of high-affinity KI in GDP-less membranes vs control ([11]; GDP-less vs control membranes): not changed; pKi ([11]; pKi high, Control (crude membranes)): 7.93; pKi ([11]; pKi high, GDP-less membranes): 7.95; pKi ([11]; pKi, +1 µM GTPγS, monophasic): 6.26; pKi ([11]; pKi, +50 µM GDP, monophasic): 6.38; pKd (Gi/o G-proteins [12]): 7.93; pα (Gi/o G-proteins [12]; Gi/o, cooperativity between agonist and [3H]GDP binding): −2.1 ± 0.2
